Laboratory results published in ChEMBL document CHEMBL1128448, “Synthesis and antifungal activity of new azole derivatives containing an N-acylmorpholine ring” (1995).
Converted amounts (≈) assume the structure as drawn.

Key:
[1] = system: Candida albicans; test: […] Evaluation of minimum inhibitory concentration against Candida albicans 406; assay type: functional
How it was run: (§1)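 Stocks are 800 μg/mL in 50% ethanol. Each plate gets 10 μL of inoculum at 10^5 cfu/mL. Incubation at 25 °C, 48 h for yeasts and 120 h for dermatophytes and molds. Organisms are ATCC strains or clinical isolates.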

[2] = system: Nakaseomyces glabratus; test: In vitro evaluation of minimum inhibitory concentration against Torulopsis glabrata 78; assay type: functional; settings: Nakaseomyces glabratus; read-out: MIC; how it was run: as §1
[3] = system: Trichophyton benhamiae; test: In vitro evaluation of minimum inhibitory concentration against Trichophyton mentagrophytes 23; assay type: functional, Arthroderma benhamiae; how it was run: as §1
[4] = system: Candida tropicalis; test: In vitro evaluation of minimum inhibitory concentration against Candida tropicalis 2.11; assay type: functional; how it was run: as §1
[5] = system: Candida albicans; test: In vitro evaluation of minimum inhibitory concentration against Candida albicans 76; assay type: functional; how it was run: as §1
[6] = system: Kluyveromyces marxianus; test: In vitro evaluation of minimum inhibitory concentration against Candida pseudotropicalis 13; assay type: functional; how it was run: as §1
[7] = system: Candida parapsilosis; test: In vitro evaluation of minimum inhibitory concentration against Candida parapsilosis 61; assay type: functional; how it was run: as §1
[8] = system: Aspergillus flavus; test: In vitro evaluation of minimum inhibitory concentration against Aspergillus flavus 19; assay type: functional; settings: Aspergillus flavus; read-out: MIC; how it was run: as §1
[9] = system: Nannizzia gypsea; test: In vitro evaluation of minimum inhibitory concentration against Microsporum gypseum 22; assay type: functional; how it was run: as §1
[10] = system: Trichophyton rubrum; test: In vitro evaluation of minimum inhibitory concentration against Trichophyton rubrum 90; assay type: functional; how it was run: as §1
[11] = system: Rhodotorula mucilaginosa; test: In vitro evaluation of minimum inhibitory concentration against Rhodotorula rubra 16; assay type: functional; how it was run: as §1
[12] = system: Aspergillus niger; test: In vitro evaluation of minimum inhibitory concentration against Aspergillus niger 18; assay type: functional; settings: Aspergillus niger; read-out: MIC; how it was run: as §1
[13] = system: Pichia kudriavzevii; test: In vitro evaluation of minimum inhibitory concentration against Candida krusei 70; assay type: functional; how it was run: as §1
[14] = system: Candida albicans; test: […] Evaluation of minimum inhibitory concentration against Candida albicans 60; assay type: functional; how it was run: as §1
[15] = system: Microsporum canis; test: In vitro evaluation of minimum inhibitory concentration against Microsporum canis 47; assay type: functional; how it was run: as §1
[16] = system: Meyerozyma guilliermondii; test: In vitro evaluation of minimum inhibitory concentration against Candida guilliermondii 26; assay type: functional; how it was run: as §1
[17] = system: Aspergillus fumigatus; test: In vitro evaluation of minimum inhibitory concentration against Aspergillus fumigatus 33; assay type: functional; settings: Aspergillus fumigatus; read-out: MIC; how it was run: as §1
[18] = system: Mus sp.; test: In vivo evaluation of % survival rate after peroral administration on 9th day at dose 2.5 mg/kg; assay type: functional; settings: for survival at 2.5 mg/kg: Mus sp., po
[19] = system: Mus sp.; test: In vivo evaluation of % survival rate after peroral administration on 3rd day at dose 2.5 mg/kg; assay type: functional; settings: for survival at 2.5 mg/kg: Mus sp., po
[20] = system: Mus sp.; test: In vivo evaluation of % survival rate after peroral administration on 5th day at dose 2.5 mg/kg; assay type: functional; settings: for survival at 2.5 mg/kg: Mus sp., po
[21] = system: Candida albicans; test: In vivo evaluation of minimum inhibitory concentration against Candida albicans 60; assay type: functional
How it was run: (§2)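 Broth macrodilution MIC following NCCLS M27-P, in RPMI-1640 buffered with 0.165 M MOPS. Fluconazole was dissolved in water and other drugs in DMSO. C. parapsilosis ATCC 22019 served as the reference strain in every run. MIC was the lowest concentration giving turbidity at or below the 80% inhibition standard.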

[22] = system: Mus sp.; test: In vivo evaluation of % survival rate after peroral administration on 7th day at dose 2.5 mg/kg; assay type: functional; settings: for survival at 2.5 mg/kg: Mus sp., po
[23] = system: Candida albicans; test: In vivo evaluation of minimum inhibitory concentration against Candida albicans 406; assay type: functional; how it was run: as §2
[24] = system: Mus sp.; test: In vivo evaluation of % survival rate after peroral administration on 9th day at dose 1 mg/kg; assay type: functional; settings: for Survival: route oral, 1 mg/kg
[25] = system: Mus sp.; test: In vivo evaluation of % survival rate after peroral administration on 7th day at dose 1 mg/kg; assay type: functional; settings: for Survival: route oral, 1 mg/kg
[26] = system: Mus sp.; test: In vivo evaluation of % survival rate after peroral administration on 3rd day at dose 1 mg/kg; assay type: functional; settings: for Survival: route oral, 1 mg/kg
[27] = system: Mus sp.; test: In vivo evaluation of % survival rate after peroral administration on 5th day at dose 1 mg/kg; assay type: functional; settings: for Survival: route oral, 1 mg/kg
[28] = Trichophyton benhamiae, read-out: MIC
[29] = Candida tropicalis, read-out: MIC
[30] = Candida albicans, read-out: MIC
[31] = Kluyveromyces marxianus, read-out: MIC
[32] = Lodderomyces parapsilosis, read-out: MIC
[33] = Nannizzia gypsea, read-out: MIC
[34] = Trichophyton rubrum, read-out: MIC
[35] = Rhodotorula mucilaginosa, read-out: MIC
[36] = Pichia kudriavzevii, read-out: MIC
[37] = Microsporum canis, read-out: MIC
[38] = Meyerozyma guilliermondii, read-out: MIC

Row | SMILES | MIC [2] | MIC [3, 28] | MIC [4, 29] | MIC [5, 30] | MIC [6, 31] | MIC [7, 32] | MIC [8] | MIC [9, 33] | MIC [10, 34] | MIC [11, 35] | MIC [12] | MIC [13, 36] | MIC [15, 37] | MIC [16, 38] | MIC [17] | survival at 2.5 mg/kg [18] | survival at 2.5 mg/kg [19] | survival at 2.5 mg/kg [20] | MIC [21, 30] | survival at 2.5 mg/kg [22] | also measured
1 | CCC(C)n1ncn(-c2ccc(N3CCN(c4ccc(OC[C@H]5CO[C@](Cn6cncn6)(c6ccc(Cl)cc6Cl)O5)cc4)CC3)cc2)c1=O (some centres not stated) [ITRACONAZOLE] | > 80 µg/mL | > 80 µg/mL | 20 µg/mL (≈ 28.3 µM) | 0.63 µg/mL (≈ 0.893 µM) | 80 µg/mL (≈ 113 µM) | 0.07 µg/mL (≈ 0.0992 µM) | > 80 µg/mL | 80 µg/mL (≈ 113 µM) | 0.63 µg/mL (≈ 0.893 µM) | > 80 µg/mL | > 80 µg/mL | 1.25 µg/mL (≈ 1.77 µM) | 80 µg/mL (≈ 113 µM) | 0.15 µg/mL (≈ 0.213 µM) | 0.15 µg/mL (≈ 0.213 µM) |  |  |  |  |  | MIC [1]: < 0.03 µg/mL; MIC [14]: 0.07 µg/mL (≈ 0.0992 µM)
2 | C[C@H]1N(C(=O)c2ccc(OCC(F)(F)C(F)F)cc2)CC(=O)O[C@@]1(Cn1cncn1)c1ccc(F)cc1F (racemic) | > 80 µg/mL | > 80 µg/mL | > 80 µg/mL | > 80 µg/mL | 80 µg/mL (≈ 147 µM) | 80 µg/mL (≈ 147 µM) | > 80 µg/mL | > 80 µg/mL | > 80 µg/mL | > 80 µg/mL | > 80 µg/mL | > 80 µg/mL | > 80 µg/mL | 80 µg/mL (≈ 147 µM) | > 80 µg/mL | 70% | 100% | 100% | 10 µg/mL (≈ 18.4 µM) | 90% | MIC [23, 30]: 10 µg/mL (≈ 18.4 µM)
3 | C[C@H]1N(C(=O)c2ccc(C(F)(F)F)cc2)C[C@H](O)O[C@@]1(Cn1cncn1)c1ccc(Cl)cc1Cl (racemic) | 20 µg/mL (≈ 38.8 µM) | 40 µg/mL (≈ 77.6 µM) | 20 µg/mL (≈ 38.8 µM) | 5 µg/mL (≈ 9.7 µM) | 0.15 µg/mL (≈ 0.291 µM) | 2.5 µg/mL (≈ 4.85 µM) | 20 µg/mL (≈ 38.8 µM) | 40 µg/mL (≈ 77.6 µM) | 40 µg/mL (≈ 77.6 µM) | 2.5 µg/mL (≈ 4.85 µM) | > 80 µg/mL | 10 µg/mL (≈ 19.4 µM) | 40 µg/mL (≈ 77.6 µM) | 5 µg/mL (≈ 9.7 µM) | 20 µg/mL (≈ 38.8 µM) | 100% | 100% | 100% | 1.25 µg/mL (≈ 2.43 µM) | 100% | survival at 1 mg/kg ([24]; Mus sp., po): 70%; survival at 1 mg/kg ([25]; Mus sp., po): 90%; MIC [23, 30]: 0.63 µg/mL (≈ 1.22 µM); survival at 1 mg/kg ([26]; Mus sp., po): 100%; survival at 1 mg/kg ([27]; Mus sp., po): 100%
4 | C[C@H]1N(C(=O)c2ccc(C(F)(F)F)cc2)CCO[C@@]1(Cn1cncn1)c1ccc(F)cc1F (racemic) |  |  |  |  |  |  |  |  |  |  |  |  |  |  |  |  |  |  |  |  | MIC [3]: 80 µg/mL (≈ 172 µM); MIC [4]: 80 µg/mL (≈ 172 µM); MIC [5]: 80 µg/mL (≈ 172 µM); Survival ([18]; route oral, 2.5 mg/kg): 90%; MIC [6]: 5 µg/mL (≈ 10.7 µM); Survival ([19]; route oral, 2.5 mg/kg): 100%; MIC [7]: 40 µg/mL (≈ 85.8 µM); Survival ([20]; route oral, 2.5 mg/kg): 100%; Survival [24]: 0%; MIC [9]: 40 µg/mL (≈ 85.8 µM); Survival [25]: 10%; MIC [21]: 1.25 µg/mL (≈ 2.68 µM); MIC [10]: 20 µg/mL (≈ 42.9 µM); MIC [11]: 40 µg/mL (≈ 85.8 µM); Survival ([22]; route oral, 2.5 mg/kg): 90%; MIC [13]: 80 µg/mL (≈ 172 µM); MIC [15]: 40 µg/mL (≈ 85.8 µM); MIC [16]: 80 µg/mL (≈ 172 µM); Survival [26]: 80%; Survival [27]: 70%
5 | C[C@H]1N(C(=O)c2ccc(C(F)(F)F)cc2)C[C@H](O)O[C@@]1(Cn1cncn1)c1ccc(F)cc1F (racemic) | > 80 µg/mL |  | > 80 µg/mL |  |  |  |  |  |  | > 80 µg/mL |  |  |  |  |  | 100% | 100% | 100% |  | 100% | MIC [5]: >80 µg/mL; MIC [6]: 10 µg/mL (≈ 20.7 µM); MIC [7]: 80 µg/mL (≈ 166 µM); Survival [24]: 25%; Survival [25]: 55%; MIC [21]: 10 µg/mL (≈ 20.7 µM); MIC [10]: >80 µg/mL; MIC [23]: 2.5 µg/mL (≈ 5.18 µM); MIC [15]: 80 µg/mL (≈ 166 µM); MIC [16]: >80 µg/mL; Survival [26]: 85%; Survival [27]: 85%
